From ChEMBL document CHEMBL1127051, “Vanilloids. 1. Analogs of capsaicin with antinociceptive and antiinflammatory activity” (J Med Chem, 1993)

Assays:
Mus musculus [1] = test: Percentage inhibition in mouse by using Croton oil-inflamed mouse ear test (topical dosing).; format: functional; design: concentration or dose not given beside the values
Method in brief: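 Male Cox ICR mice (25–35 g), 10 per group. Left ear given 25 μL of 1% compound in ethanol, repeated ~17 h later; 1 h after that, both ears given 25 μL 2% croton oil. After 4 h, 5 mm ear punches weighed. % inhibition = [(C − T1)/C]×100, using left-minus-right weight differences versus vehicle controls.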

[2] = Acute toxicity after intraperitoneal dose at 33 mg/kg in mice; format: organism-based; design: dose 33 mg/kg, route intraperitoneal; settings: mouse, in vivo, ip, read-out: Lethality
Method in brief: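 Single intraperitoneal dose at the listed mg/kg; acute toxicity scored as % lethality = number of deaths / number of animals dosed, 7–10 animals per group.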

Rattus norvegicus = test: Percentage analgesia by rat hot plate test after oral administration at 300 mg/kg.; format: functional
Method in brief: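 Rats fasted 18 h, prescreened on a 55 ± 0.5 °C hot plate (latency <12 s, else lowest <30 s) to set the 0 h value. Groups of 8 dosed orally in sesame oil (1 mL/200 g); latency read at 1.5, 3, 5 h (24 h if persisting). %analgesia = [(LT(t) − LT(0))/(60 − LT(0))]×100, taken at the time of maximal latency.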

Mus musculus [3] = test: Latency time measured by mouse hot plate test after subcutaneous administration at 200 mg/kg; format: functional; design: unit: s
Method in brief: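 Male CF-1 mice, 8 per group, given test agent sc in 0.2 mL ethanol/Tween-80/saline (10/10/80); dose 0.68 mmol (200 mg/kg for capsaicin). Placed on copper surface held at 55 ± 0.5 °C. Paw-response latency (s) reported as group mean ± SD; pretest latency ~5 s.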

For `C=CCCCCCCCCC(=O)NCc1ccc(O)c(OC)c1`, the Inhibition (Mus musculus [1]) was 65.7%, the mortality [2] was 50% and the Analgesia (Rattus norvegicus) was 8%. For the same molecule, the Latency (Mus musculus [3]) was 55.5.
